# Screening data as filed in PubChem.
# rCAG binder: r(CAG) repeat RNA binding. TO-PRO-1 dye displacement fluorescence. inhibition, % at 3 µM. hit rate 1.3% among 370,000. AID 651821;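 active = inhibition above the plate cutoff, the mean of all test compounds on that plate plus 3 SD, cut at about 35% in these data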;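 note: 0% = DMSO alone and 100% = 100 µM mitoxantrone as full dye displacement; higher means more dye released from RNA so lower well fluorescence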
# ABHD5 PLIN5 PPI: ABHD5-PLIN5 protein interaction inhibition; Q00G26+Q8WTS1; Split G. princeps luciferase complementation, luminescence, 4 h; inhibition, % at 4 µM; hit rate 0.78% among 360,000; AID 602281;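 active = inhibition above the mean inhibition across every tested compound plus 3 SD, cut at about 22% in these data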;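 note: 0% = DMSO only wells and the 100% control is not disclosed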
# Target sequence (Q00G26 whole entry, looked up): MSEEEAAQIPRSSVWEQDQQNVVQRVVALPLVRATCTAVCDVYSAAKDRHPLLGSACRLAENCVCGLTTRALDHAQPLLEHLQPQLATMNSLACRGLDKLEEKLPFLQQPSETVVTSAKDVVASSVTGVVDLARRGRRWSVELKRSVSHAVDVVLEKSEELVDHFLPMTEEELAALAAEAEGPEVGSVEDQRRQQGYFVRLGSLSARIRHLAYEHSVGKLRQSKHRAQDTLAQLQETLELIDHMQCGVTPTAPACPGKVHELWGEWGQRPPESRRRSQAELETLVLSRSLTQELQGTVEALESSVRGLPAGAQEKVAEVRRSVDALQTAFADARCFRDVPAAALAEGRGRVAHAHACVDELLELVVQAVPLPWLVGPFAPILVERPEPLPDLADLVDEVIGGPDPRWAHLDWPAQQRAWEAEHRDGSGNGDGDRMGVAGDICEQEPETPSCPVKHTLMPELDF
# Target sequence (Q8WTS1 whole entry, looked up): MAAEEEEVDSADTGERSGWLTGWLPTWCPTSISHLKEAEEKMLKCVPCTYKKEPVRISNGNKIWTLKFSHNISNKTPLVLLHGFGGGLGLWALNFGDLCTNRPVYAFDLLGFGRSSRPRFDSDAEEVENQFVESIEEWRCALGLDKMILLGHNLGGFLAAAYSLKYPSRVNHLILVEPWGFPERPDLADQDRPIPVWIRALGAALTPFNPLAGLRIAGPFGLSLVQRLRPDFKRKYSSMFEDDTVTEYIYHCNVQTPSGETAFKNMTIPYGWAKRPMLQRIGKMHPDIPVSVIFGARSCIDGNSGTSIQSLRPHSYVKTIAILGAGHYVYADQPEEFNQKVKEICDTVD
# core dimer inh: blocks dimerization of HCV core protein. TR-FRET GST/Flag-core106 dimerization, 1536-well. inhibition, % at 5 µM. hit rate 0.33% among 300,000. AID 1899;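 active = inhibition above the mean of all tested compounds plus 3 SD, set per screening campaign, cut at about 45% in these data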
#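 System – GST-tagged and Flag-tagged HCV core protein residues 1-106 · Repeats – one well for each compound · Technique – TR-FRET 671 and 617 nm emission · Doses – one concentration, 5 µM, in 0.5% DMSO · Times – 4 h, 22.5 °C incubation · Also added – Eu donor and XL665 acceptor anti-tag antibodies · Measure – percent inhibition of core106 dimerization signal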
# NadD block: NadD (S. aureus) enzyme inhibition; inhibition, % at 20 µM; purified NadD enzyme, colorimetric absorbance read-out; hit rate 0.78% among 360,000; in the data active = inhibition above about 26%
# rCAG binder conf: r(CAG) RNA repeat binding, confirmation; shares compounds with rCAG binder; TO-PRO-1 dye displacement fluorescence; inhibition, % at 3 µM; hit rate 70% among 4,300; AID 652065;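 active = inhibition above a per-plate cutoff, the mean inhibition of sample wells plus 3 SD, cut at about 35% in these data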;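 note: loss of TO-PRO-1 fluorescence as compound displaces dye from 1x1 AA loop RNA; 0% = DMSO only wells and 100% = 100 µM mitoxantrone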
# DNA CAG counter: disrupts DNA CAG TO-PRO-1 complex, flagging rCAG hits | shares compounds with rCAG binder | inhibition, % at 3 µM | d(CAG) DNA oligo TO-PRO-1 dye displacement, fluorescence | hit rate 94% among 4,300 | AID 652068;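 active = inhibition above its plate's cutoff, the mean test-well inhibition plus 3 SD, cut at about 4.8% in these data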;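 note: 0% = DNA dye mix with DMSO and 100% = 100 µM mitoxantrone; hits displace the dye from DNA and so lower well fluorescence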
# DNA CAG DR: counter-screen for rCAG binders: inhibitors of DNA CAG TO-PRO-1 complex. shares compounds with rCAG binder. DNA CAG/GTC duplex TO-PRO-1 dye displacement fluorescence. IC50, µM. hit rate 20% among 250; in the data active = IC50 below about 10 µM
# * marks the source's active call; other numbers are inactive results; i = inactive; . = no result shown. Rows were chosen to be rich in hits. Some 2.6% of all compounds tested hit in one or more screens of this group.
SMILES,rCAG binder,ABHD5 PLIN5 PPI,core dimer inh,NadD block,rCAG binder conf,DNA CAG counter,others
O=C(O)c1cc(OCc2ccccc2)cc(OCc2ccccc2)c1,43*,-5,7,3,40*,8.0*,
O=C1/C(=C\c2ccc(O)c(O)c2)C(c2ccccc2)=NN1c1ccccc1,74*,-20,.,18,81*,44*,
COc1ccc(C(=O)/C=C/c2ccc(O)cc2)c(O)c1C/C=C(\C)CCC=C(C)C,69*,-11,.,-5,65*,28*,
Cc1noc(NS(=O)(=O)c2ccc(NC(=O)c3cccc(S(=O)(=O)N(C)c4ccccc4)c3)cc2)c1C,73*,7,.,7,81*,37*,
O=C(CN(Cc1ccccc1)S(=O)(=O)c1ccccc1)N/N=C/c1ccc([N+](=O)[O-])cc1,10,2,12,-1,.,.,
Cc1sc2nc(COC(=O)CNC(=O)c3ccccc3Cl)[nH]c(=O)c2c1C,5,.,.,.,.,.,
O=C(N/N=C/c1ccccc1C(=O)O)c1cccc(S(=O)(=O)Nc2cc(Cl)ccc2Cl)c1,49*,2,6,7,28,6.8*,
Cn1c(SC2CCCC2)nnc1-c1ccco1,5,.,.,.,.,.,
O=C(NC1CCCC1)N1CCC(c2nc3ccc(Cl)cc3[nH]2)CC1,3,.,.,.,.,.,
COc1cc([N+](=O)[O-])c(OC)cc1Nc1ccccc1C(=O)O,6,.,.,.,.,.,
COc1ccc([C@H]2C(C(=O)O)=C[C@@H](CC3CCCC3)N2S(=O)(=O)c2ccc(C)cc2)cc1OC,56*,-1,.,15,52*,17*,
O=C(CCCN1C(=O)/C(=C/c2ccc3c(c2)OCO3)SC1=S)Nc1ccc(C(=O)O)cc1,29,5,-6,4,.,.,
CCCCNC(=O)c1onc(CSc2cccc(OCC)c2)c1C(=O)O,45*,-6,-4,-8,20,1,
O=C(O)c1ccc(NC2=C/C(=N/S(=O)(=O)c3cccs3)c3ccccc3C2=O)cc1,17,-12,.,-2,.,.,
Cc1cc(S(=O)(=O)Nc2nc(CN3CCOCC3)nc3sc4c(c23)CCC4)ccc1F,54*,0,.,12,49*,14*,
Cc1ccc(Sc2ccc(S(=O)(=O)Nc3ccc(C(=O)O)cc3)cc2)cc1C,49*,7,.,15,43*,13*,
CCc1ccc2nc(N3C(=O)C(O)=C(C(=O)c4ccco4)C3c3cccs3)sc2c1 (configuration not stated),.,-1,20,17,.,.,
COc1ccc(-c2nnc(SCC(=O)Nc3ccc(S(=O)(=O)Nc4nccs4)cc3)n2-c2ccc(OC)cc2)cc1,64*,.,.,.,58*,28*,
CC(=O)CC[C@H]1CC[C@]2(CCCN(S(C)(=O)=O)C2)O1,5,.,.,.,.,.,
O=C(O)C1Nc2c(Cl)cc(Cl)cc2C2C=CCC12 (configuration not stated),.,0,33,28,.,.,
COc1ccc(/C=C2\S/C(=N/S(=O)(=O)c3cccs3)NC2=O)cc1,73*,1,2,14,50*,16*,
O=C(CSCc1ccc(Cl)cc1)Nc1cccc(C(=O)Nc2ccccc2C(=O)O)c1,76*,12,23,-1,83*,43*,
Cc1ccc(-c2cc(=O)c3cc(F)ccc3[nH]2)cc1,0,-4,0,-1,.,.,
CCOc1ccc(C(=O)Nc2nnc(S(=O)(=O)N(C)Cc3ccco3)s2)cc1,36*,18,2,18,37*,11*,
Cc1cc(O)cc(=O)n1-c1cc(F)c(F)c(F)c1,1,.,.,.,.,.,
SMILES,rCAG binder,ABHD5 PLIN5 PPI,core dimer inh,NadD block,rCAG binder conf,DNA CAG counter,others
CCC(Oc1ccc(C)cc1)C(=O)Nc1ccc(S(=O)(=O)Nc2cc(C)on2)cc1 (configuration not stated),36*,2,10,-2,21,2,
COc1ccccc1/C=C1/C(=O)N(c2ccccc2)N=C1C,31,-20,-4,0,.,.,
O=C(N[C@@H]1C/C=C\C[C@@H](CC(=O)N(CCO)Cc2ccccc2)C(=O)N[C@@H](c2ccccc2)COC1=O)OCC1c2ccccc2-c2ccccc21,3,14,.,17,.,.,
OCCNCC(O)Cn1c2ccccc2c2ccccc21 (configuration not stated),-3,-4,-7,-6,.,.,
CCc1ccc(C(=O)/C=C/c2ccc([N+](=O)[O-])o2)cc1,38*,11,24,26,17,11*,
COc1ccc(/C=C/S(=O)(=O)NCc2ccccc2)c(CNC(=O)OC(C)(C)C)c1,5,.,.,.,.,.,
CCCCCCCCCCCCN1[C@@H](CC(=O)O)c2cc(F)ccc2S1(=O)=O,76*,3,11,17,68*,24*,
O=S1(=O)c2ccc(Br)cc2OC2CCCC[C@@H]2N1Cc1ccccc1 (some centres not stated),5,.,.,.,.,.,
Cc1ccc(S(=O)(=O)N2[C@@H](c3ccc(Cl)cc3)C(C(=O)O)=CC[C@H]2c2ccc(Cl)cc2)cc1,82*,-1,11,10,84*,53*,
Cc1ccsc1/C=C1\SC(=S)N(CC2CCCO2)C1=O (configuration not stated),36*,3,2,-9,3,2,
CCOC(=O)[C@]12CCCCC/C=C\1N(CCc1ccc(Cl)cc1)C(=O)[C@H]2CC(=O)NCC1CCCCC1,2,.,.,.,.,.,
O=S1(=O)c2cc(Cl)ccc2N2CCC[C@@H]2CN1Cc1ccc(Cl)c(Cl)c1,8,.,.,.,.,.,
C=CCn1c(COc2ccccc2)nnc1SCC(=O)Nc1ccc(S(=O)(=O)Nc2cc(C)nc(C)n2)cc1,29,.,.,.,.,.,
CC1(C(=O)NS(=O)(=O)c2cccc(F)c2)CCN1C(=O)C1(c2ccc(Cl)cc2)CCC1 (configuration not stated),42*,-7,.,-5,31,6.7*,
Cc1cc(=O)[nH]c(SCC(=O)Nc2ccc(F)c(F)c2)n1,4,.,.,.,.,.,
C=C(C)CSc1nc2sc(C)c(C)c2c(=O)n1C,1,.,.,.,.,.,
C#CCOCCOCCOCCNc1nc(N2CCOCC2)nc(N2CCN(C(=O)CCCCCCCCCCNC(=O)[C@H](CO)n3cc(CCCSC)nn3)CC2)n1,-3,16,-17,1,.,.,
COc1cc2nc(N3CCN(c4cc(C)ccc4C)CC3)nc(N)c2cc1OC,0,10,-11,3,.,.,
C=C(C)C(=O)Nc1ccc2nn(-c3ccccc3O)nc2c1,3,-3,.,-3,.,.,
